Measurements: ChEMBL document CHEMBL1131065, “1,4- and 2,6-disubstituted amidoanthracene-9,10-dione derivatives as inhibitors of human telomerase” (J Med Chem, 1998)
The source made the active and inactive calls. The calls are words filed in the database; no cut-off is given here.

What was measured:
[1] = target: DNA polymerase I, thermostable (Thermus aquaticus) (UniProt P19821); experiment: Inhibition of Taq polymerase at 10 uM (Slight inhibition)
How it was run: (§1)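 Compound at final 10 µM in a PCR mix: pCI-neo vector template, forward/reverse primers, Tris-HCl pH 8.8 buffer, 2.5 mM MgCl2, 200 µM each dNTP, 1.25 U thermostable polymerase. Run 30 cycles (94/55/72 °C). Products separated on 2% agarose with ethidium bromide and compared to a no-drug water control (~1 kb product); inhibition graded semiquantitatively.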

[2] = target: DNA polymerase I, thermostable (Thermus aquaticus) (UniProt P19821); experiment: Inhibition of Taq polymerase at 50 uM (Total inhibition)
How it was run: (§2)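 Compound at final 50 µM in PCR with pCI-neo template and primers, Tris-HCl pH 8.8 buffer, 2.5 mM MgCl2, 200 µM each dNTP, 1.25 U thermostable polymerase. Run 30 cycles of 94 °C 1 min, 55 °C 1 min, 72 °C 2.5 min. Agarose/ethidium bromide read-out against a water no-drug control, scored semiquantitatively.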

CH1 = experiment: Concentration required to inhibit CH1-cell growth by 50%; format: functional, cell-based; conditions: Homo sapiens
How it was run: (§3)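 Human ovarian carcinoma cells grown as monolayers in DMEM with 10% FBS, 2 mM glutamine and 0.5 µg/mL hydrocortisone under 6% CO2. 3000–6000 cells per well, attached overnight. Salts dissolved in water, added in quadruplicate at final 0.05, 0.25, 1, 5 and 25 µM for 96 h. Cells fixed with TCA and stained with SRB, absorbance read at 540 nm. IC50 taken from mean absorbance as % of untreated control.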

SK-OV-3 = experiment: Concentration required to inhibit SKOV-3-cell growth by 50%; format: functional, cell-based; conditions: Homo sapiens; how it was run: as §3
A2780 = experiment: Concentration required to inhibit A2780-cell growth by 50%; format: functional, cell-based; conditions: Homo sapiens; how it was run: as §3
[3] = target: DNA polymerase I, thermostable (Thermus aquaticus) (UniProt P19821); experiment: Inhibition of Taq polymerase at 10 uM (No inhibition); how it was run: as §1
[4] = target: T1, Telomerase reverse transcriptase (Homo sapiens, UniProt O14746); experiment: Inhibition of telomerase activity
How it was run: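 Modified cell-free TRAP using CHAPS lysate of exponentially growing A2780 cells. Protein (0.04 µg) incubated with TS primer, 50 µM dNTPs and [α-32P]dCTP in TRAP buffer (pH 8.3) ± compound at 1–50 µM for 20 min at 25 °C. Telomerase heat-killed at 80 °C, then 31-cycle PCR with CX primer and Taq. Products read by denaturing gel/phosphorimaging or TCA filter scintillation counting. IC50 taken relative to controls.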

[5] = target: DNA polymerase I, thermostable (Thermus aquaticus) (UniProt P19821); experiment: Inhibition of Taq polymerase at 50 uM (No inhibition); how it was run: as §2
[6] = target: DNA polymerase I, thermostable (Thermus aquaticus) (UniProt P19821); experiment: Inhibition of Taq polymerase at 10 uM (Significant inhibition); how it was run: as §1
[7] = target: T1, Telomerase reverse transcriptase; experiment: Concentration required to inhibit telomerase activity
How it was run: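 Cell-free modified TRAP assay. Enzyme source is a CHAPS lysate of exponentially growing A2780 ovarian carcinoma cells, which was clarified and stored at -80 °C. Protein (0.04 μg) was incubated with TS primer, dNTPs and [α-32P]dCTP in TRAP buffer (pH 8.3) ± agent at 1, 5, 10, 20 and 50 μM for 20 min at 25 °C. Telomerase was then heat-inactivated at 80 °C, followed by 31-cycle PCR with CX primer. Products were quantified by gel phosphorimaging or by TCA-precipitated filter scintillation counting. IC50 is relative to controls.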

T1 sequence (O14746 whole entry): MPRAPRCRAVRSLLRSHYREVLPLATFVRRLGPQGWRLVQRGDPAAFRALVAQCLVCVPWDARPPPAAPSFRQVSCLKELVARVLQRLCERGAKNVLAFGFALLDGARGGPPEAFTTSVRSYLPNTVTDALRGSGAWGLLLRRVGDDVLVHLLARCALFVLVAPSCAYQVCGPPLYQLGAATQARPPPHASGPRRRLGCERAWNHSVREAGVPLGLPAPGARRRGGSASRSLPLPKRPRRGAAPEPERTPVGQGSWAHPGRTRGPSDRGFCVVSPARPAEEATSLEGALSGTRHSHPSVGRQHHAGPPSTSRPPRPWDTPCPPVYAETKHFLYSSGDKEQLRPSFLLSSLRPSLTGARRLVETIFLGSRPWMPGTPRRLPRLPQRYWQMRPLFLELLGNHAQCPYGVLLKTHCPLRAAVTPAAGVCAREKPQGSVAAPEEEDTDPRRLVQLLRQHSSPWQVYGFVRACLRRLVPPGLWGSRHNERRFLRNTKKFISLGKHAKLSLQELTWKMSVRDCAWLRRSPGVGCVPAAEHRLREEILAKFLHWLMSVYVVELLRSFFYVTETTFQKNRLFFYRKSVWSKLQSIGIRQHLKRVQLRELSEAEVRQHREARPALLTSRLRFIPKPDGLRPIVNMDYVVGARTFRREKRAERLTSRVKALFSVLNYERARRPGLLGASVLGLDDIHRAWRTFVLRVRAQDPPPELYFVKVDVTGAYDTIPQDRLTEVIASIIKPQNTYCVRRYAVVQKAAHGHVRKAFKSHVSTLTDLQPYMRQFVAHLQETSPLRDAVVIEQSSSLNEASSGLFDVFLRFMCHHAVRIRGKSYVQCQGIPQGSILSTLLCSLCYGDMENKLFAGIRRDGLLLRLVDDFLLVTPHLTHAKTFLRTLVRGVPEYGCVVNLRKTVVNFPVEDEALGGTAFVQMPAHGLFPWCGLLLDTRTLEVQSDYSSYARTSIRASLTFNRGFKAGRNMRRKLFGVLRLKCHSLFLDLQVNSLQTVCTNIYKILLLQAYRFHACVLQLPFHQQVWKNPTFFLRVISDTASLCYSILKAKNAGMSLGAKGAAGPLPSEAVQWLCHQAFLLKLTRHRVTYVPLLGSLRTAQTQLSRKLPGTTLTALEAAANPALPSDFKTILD
Sequence of DNA polymerase I, thermostable (Thermus aquaticus) (P19821 whole entry): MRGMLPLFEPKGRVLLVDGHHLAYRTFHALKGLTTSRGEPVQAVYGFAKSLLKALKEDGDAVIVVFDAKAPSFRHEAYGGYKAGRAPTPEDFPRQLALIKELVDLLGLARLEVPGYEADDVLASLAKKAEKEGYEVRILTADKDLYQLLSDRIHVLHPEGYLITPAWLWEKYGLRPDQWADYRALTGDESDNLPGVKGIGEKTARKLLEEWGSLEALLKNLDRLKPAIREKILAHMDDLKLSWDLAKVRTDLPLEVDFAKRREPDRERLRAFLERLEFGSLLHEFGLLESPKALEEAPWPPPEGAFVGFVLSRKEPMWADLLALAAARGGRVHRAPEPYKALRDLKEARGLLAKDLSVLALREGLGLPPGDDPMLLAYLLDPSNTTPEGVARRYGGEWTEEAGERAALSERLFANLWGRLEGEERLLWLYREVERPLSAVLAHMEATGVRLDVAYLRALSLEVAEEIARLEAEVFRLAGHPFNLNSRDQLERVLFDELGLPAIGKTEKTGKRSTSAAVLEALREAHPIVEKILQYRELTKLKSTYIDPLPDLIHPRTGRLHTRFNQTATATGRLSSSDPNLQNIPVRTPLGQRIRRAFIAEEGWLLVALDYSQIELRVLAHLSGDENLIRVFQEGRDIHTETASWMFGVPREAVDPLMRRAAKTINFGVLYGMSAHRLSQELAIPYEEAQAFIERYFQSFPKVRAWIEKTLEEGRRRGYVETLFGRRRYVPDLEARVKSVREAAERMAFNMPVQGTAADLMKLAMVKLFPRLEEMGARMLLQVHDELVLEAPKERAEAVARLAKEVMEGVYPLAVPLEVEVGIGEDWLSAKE

Row | SMILES | inhibition [1] | inhibition [2] | IC50 (CH1) | IC50 (SK-OV-3) | IC50 (A2780) | Taq inhibition [3] | IC50 [4] | Taq inhibition [5] | inhibition [6] | IC50 [7]
1 | O=C1c2c(O)ccc(O)c2C(=O)c2c(NCCNCCO)ccc(NCCNCCO)c21 | Weak inhibition | Weak inhibition | – | – | – | – | – | – | – | –
2 | C[N+]1(CC(=O)Nc2ccc3c(c2)C(=O)c2ccc(NC(=O)C[N+]4(C)CCCCC4)cc2C3=O)CCCCC1 | – | – | 4.3 µM | 9 µM | 6.5 µM | – | – | – | – | –
3 | CCCN(CCC)CCC(=O)Nc1ccc(NC(=O)CCN(CCC)CCC)c2c1C(=O)c1ccccc1C2=O | – | – | 0.48 µM | 4.5 µM | 0.13 µM | inactive | 50 µM | inactive | – | –
4 | O=C(CCN1CCN(CCO)CC1)Nc1ccc2c(c1)C(=O)c1ccc(NC(=O)CCN3CCN(CCO)CC3)cc1C2=O | – | – | 7.9 µM | 7 µM | 11 µM | – | 16.5 µM | – | – | –
5 | O=C(CCN1CCCCC1)Nc1ccc2c(c1)C(=O)c1ccc(NC(=O)CCN3CCCCC3)cc1C2=O | – | – | 5.9 µM | 4 µM | 1.3 µM | – | 4.5 µM | – | – | –
6 | C[N+](C)(C)CCC(=O)Nc1ccc2c(c1)C(=O)c1ccc(NC(=O)CC[N+](C)(C)C)cc1C2=O | – | – | 1.9 µM | 4.4 µM | 2.25 µM | – | 17.3 µM | – | – | –
7 | CCCN(CCC)CCC(=O)Nc1ccc2c(c1)C(=O)c1ccc(NC(=O)CCN(CCC)CCC)cc1C2=O | – | – | 1.4 µM | 2.4 µM | 0.38 µM | – | > 50 µM | – | – | –
8 | O=C(CN1CCOCC1)Nc1ccc2c(c1)C(=O)c1ccc(NC(=O)CN3CCOCC3)cc1C2=O | – | – | 4.15 µM | 4.5 µM | 5.9 µM | – | > 50 µM | – | – | –
9 | COc1cccc2c1C(=O)c1c(O)c3c(c(O)c1C2=O)C[C@@](O)(C(=O)CO)C[C@@H]3O[C@H]1C[C@H](N)[C@H](O)[C@H](C)O1 [DOXORUBICIN] | – | Active | 0.0063 µM | 0.078 µM | 0.0096 µM | – | – | – | Weak activity | –
10 | O=C(CCN1CCOCC1)Nc1ccc2c(c1)C(=O)c1ccc(NC(=O)CCN3CCOCC3)cc1C2=O | – | – | 20 µM | 9 µM | 4.8 µM | – | > 50 µM | – | – | –
11 | CCC[N+](C)(CCC)CCC(=O)Nc1ccc2c(c1)C(=O)c1ccc(NC(=O)CC[N+](C)(CCC)CCC)cc1C2=O | – | – | 0.68 µM | 2 µM | 0.5 µM | – | – | – | – | –
12 | O=C(CCN1CCCCC1)Nc1ccc(NC(=O)CCN2CCCCC2)c2c1C(=O)c1ccccc1C2=O | – | – | 0.26 µM | 2.4 µM | 0.29 µM | – | – | – | – | –
13 | C[N+](C)(C)CCC(=O)Nc1ccc(NC(=O)CC[N+](C)(C)C)c2c1C(=O)c1ccccc1C2=O | – | – | 2 µM | 11.5 µM | 2.15 µM | – | – | – | – | –
14 | CN(C)CCC(=O)Nc1ccc2c(c1)C(=O)c1ccc(NC(=O)CCN(C)C)cc1C2=O | – | – | 1.8 µM | 2.9 µM | 2.55 µM | – | – | – | – | –
15 | O=C(CCN1CCOCC1)Nc1ccc(NC(=O)CCN2CCOCC2)c2c1C(=O)c1ccccc1C2=O | – | – | 1.95 µM | 21 µM | 3.7 µM | – | 33.5 µM | – | – | –
16 | C[N+]1(CC(=O)Nc2ccc3c(c2)C(=O)c2ccc(NC(=O)C[N+]4(C)CCOCC4)cc2C3=O)CCOCC1 | – | – | 18 µM | 45.5 µM | 13 µM | – | – | – | – | –
17 | O=C(CCN1CCCCC1CO)Nc1ccc(NC(=O)CCN2CCCCC2CO)c2c1C(=O)c1ccccc1C2=O (centres undefined) | – | – | 0.064 µM | 0.27 µM | 0.02 µM | – | – | – | – | –
18 | C[N+]1(CCC(=O)Nc2ccc(NC(=O)CC[N+]3(C)CCOCC3)c3c2C(=O)c2ccccc2C3=O)CCOCC1 | – | – | 1.65 µM | 8.5 µM | 0.76 µM | – | 34.5 µM | – | – | –
19 | C[N+]1(CCC(=O)Nc2ccc3c(c2)C(=O)c2ccc(NC(=O)CC[N+]4(C)CCCCC4CO)cc2C3=O)CCCCC1CO (centres undefined) | – | – | 2.3 µM | 1.8 µM | 1.25 µM | – | – | – | – | –
20 | C[N+]1(CCC(=O)Nc2ccc(NC(=O)CC[N+]3(C)CCCCC3)c3c2C(=O)c2ccccc2C3=O)CCCCC1 | – | – | 4.3 µM | 32.5 µM | 1.75 µM | – | 11.1 µM | – | – | –
21 | C[N+]1(CCC(=O)Nc2ccc3c(c2)C(=O)c2ccc(NC(=O)CC[N+]4(C)CCOCC4)cc2C3=O)CCOCC1 | – | – | 1.7 µM | 3 µM | 1.9 µM | – | – | – | – | –
22 | O=C(CCN1CCCCC1CO)Nc1ccc2c(c1)C(=O)c1ccc(NC(=O)CCN3CCCCC3CO)cc1C2=O (centres undefined) | – | – | 14.5 µM | 2.4 µM | 2.45 µM | – | – | – | – | –
23 | CN(C)CCC(=O)Nc1ccc(NC(=O)CCN(C)C)c2c1C(=O)c1ccccc1C2=O | Weak inhibition | Weak inhibition | 0.04 µM | 0.36 µM | 0.016 µM | – | – | – | – | –
24 | C[N+]1(CCC(=O)Nc2ccc3c(c2)C(=O)c2ccc(NC(=O)CC[N+]4(C)CCCCC4)cc2C3=O)CCCCC1 | – | – | 1.85 µM | 2.2 µM | < 1 µM | – | – | – | – | –
25 | CCC[N+](C)(CCC)CCC(=O)Nc1ccc(NC(=O)CC[N+](C)(CCC)CCC)c2c1C(=O)c1ccccc1C2=O | – | – | 4.45 µM | 16 µM | 1.4 µM | – | – | – | – | –
26 | Nc1nc2c(ncn2[C@H]2CC[C@@H](COP(=O)(O)OP(=O)(O)OP(=O)(O)O)O2)c(=O)[nH]1 [DIDEOXY GUANOSINE TRIPHOSPHATE] | – | – | – | – | – | – | – | – | – | 8.6 µM
27 | O=C(CN1CCCCC1)Nc1ccc2c(c1)C(=O)c1ccc(NC(=O)CN3CCCCC3)cc1C2=O | – | – | 5.05 µM | 5 µM | 1.65 µM | – | > 50 µM | – | – | –
28 | C[N+]1(CCC(=O)Nc2ccc(NC(=O)CC[N+]3(C)CCCCC3CO)c3c2C(=O)c2ccccc2C3=O)CCCCC1CO (centres undefined) | – | – | 0.54 µM | 1.5 µM | 0.38 µM | – | 9.4 µM | – | – | –
